Data as given in publication PMC8258284 (Infection & Chemotherapy, 2021).
Where “and” joins values, the source holds several entries; their conditions need not be identical. Equal values may be shown once. Entries after “also recorded” stand apart in the source; their conditions may differ. Where a name gives a salt, the structure may show the parent alone. Marks after values point to notes of the source that are not given here.

Columns and labels:
cutaneous leishmaniasis = conditions: different CL topical formulations alone or combined; cited from earlier work
[1] = type: in vivo, BALB/c mice; conditions: range over organs after topical NE treatment; listed as PM
In short: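 Healthy female BALB/c mice, 7–9 weeks (N = 3/group), received 50 μL NE topically at the tail base every three days for 15 days. ClAlPc groups were irradiated (672 ± 40 nm, 7 min, 20 J/cm2) 30 min post-application. Six days after treatment, liver, spleen, kidney and treated skin (20–25 mg) were macerated, sonicated and centrifuged 10 min at 10,000 rpm. Supernatants were taken up in Trizma buffer pH 7.8, and PM was measured by C18 HPLC after 1-fluoro-2,4-dinitrobenzene derivatization.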

THP-1 cell = THP-1 cell toxicity; type: cell-based, Human
In short: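 Non-infected THP-1 cells were PMA-transformed (72 h) and seeded at 8 × 10^5 cells/mL. Treated 24 h with NE serial dilutions (1:2–1:1,000), vehicle, or ClAlPc/PM solutions. Irradiated at 37°C with 400–700 nm light, 32 min, 5 J/cm2, or left non-irradiated, then incubated 24 h in the dark. Viability read by MTT; % toxicity calculated relative to untreated controls.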

[2] = tested on: Intracellular amastigotes of L. (V.) braziliensis; assay: Intracellular amastigote inhibition in transformed THP-1 cells; type: cell-based, Leishmania (Viannia) braziliensis
In short: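 PMA-differentiated (72 h) THP-1 cells infected with latent-phase L. (V.) braziliensis MHOM/BR/75/M2903 promastigotes, 8 × 10^5 cells/mL. Exposed 24 h to NE serial dilutions (1:2–1:1,000), vehicle, ClAlPc (0.04–20 µM) or PM (244.0–121,827.0 µM) solutions. Then 400–700 nm light, 32°C, 32 min, 5 J/cm2, or kept non-irradiated, followed by 24 h dark. Giemsa counts of infected/uninfected cells give % inhibition versus untreated controls. PI = % inhibition at 0 J/cm2 / % at 5 J/cm2.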

[3] = tested on: Promastigotes of L. (V.) braziliensis (MHOM/BR/75/M2903); assay: Promastigote inhibition; type: cell-based, Leishmania (Viannia) braziliensis
[4] = Ex vivo skin permeation and retention test; type: in vitro ADME, mice
[5] = dilution 1,000, PDT + (5 J/cm^2)
[6] = dilution 100 (0.4 µM ClAlPc), PDT + (5 J/cm^2)

Row | Compound | % of inhibition (mean ± SD), THP-1 cell (THP-1 cell; dilution 2, PDT + (5 J/cm^2)) [%] | % of inhibition (mean ± SD), THP-1 cell (THP-1 cell; dilution 2, PDT −) [%] | % of inhibition (mean ± SD), THP-1 cell (THP-1 cell; dilution 10, PDT + (5 J/cm^2)) [%] | % of inhibition (mean ± SD), THP-1 cell (THP-1 cell; dilution 10, PDT −) [%] | % of inhibition (mean ± SD), THP-1 cell (THP-1 cell; dilution 100, PDT + (5 J/cm^2)) [%] | % of inhibition (mean ± SD), THP-1 cell (THP-1 cell; dilution 100, PDT −) | % of inhibition (mean ± SD), THP-1 cell (THP-1 cell; [5]) [%] | % of inhibition (mean ± SD), THP-1 cell (THP-1 cell; dilution 1,000, PDT −) [%] | % of inhibition (mean ± SD), Intracellular amastigotes ([2]; dilution 50, PDT + (5 J/cm^2)) [%] | % of inhibition (mean ± SD), Intracellular amastigotes ([2]; dilution 50, PDT −) [%] | % of inhibition (mean ± SD), Intracellular amastigotes [2, 6] [%] | % of inhibition (mean ± SD), Intracellular amastigotes ([2]; dilution 100, PDT −) [%] | % of inhibition (mean ± SD), Intracellular amastigotes ([2]; dilution 300, PDT + (5 J/cm^2)) | % of inhibition (mean ± SD), Intracellular amastigotes ([2]; dilution 300, PDT −) [%] | % of inhibition (mean ± SD), Intracellular amastigotes ([2]; dilution 500, PDT + (5 J/cm^2)) | % of inhibition (mean ± SD), Intracellular amastigotes ([2]; dilution 500, PDT −) [%] | % of inhibition (mean ± SD), Promastigotes ([3]; dilution 2, PDT + (5 J/cm^2)) [%] | % of inhibition (mean ± SD), Promastigotes ([3]; dilution 2, PDT −) [%] | % of inhibition (mean ± SD), Promastigotes ([3]; dilution 10, PDT + (5 J/cm^2)) [%] | % of inhibition (mean ± SD), Promastigotes ([3]; dilution 10, PDT −) [%] | other results
1 | NC[C@@H]1O[C@H](O[C@H]2[C@@H](O)[C@H](O[C@@H]3[C@@H](O)[C@H](N)C[C@H](N)[C@H]3O[C@H]3O[C@H](CO)[C@@H](O)[C@H](O)[C@H]3N)O[C@@H]2CO)[C@H](N)[C@@H](O)[C@@H]1O [PM (s), paromomycin sulfate] | 78.7 ± 5.3 | 79.2 ± 3.0 | 34.3 ± 5.2 | 33.1 ± 3.5 | 18.6 ± 5.1 | 17.9 ± 8.0^a % | 0.7 ± 1.0 | 0.3 ± 0.6 | 54.1 ± 2.6 | 60.6 ± 2.4 | 46.6 ± 2.8 | 48.5 ± 5.8 | 30.3 ± 2.8% | 27.3 ± 8.1 | 0% | 2.3 ± 1.1 | 78.7 ± 5.9 | 78.5 ± 3.3 | 98.5 ± 1.4 | 98.4 ± 1.6 | Healing rates (clinical efficacy) (cutaneous leishmaniasis): 53.3 to 90.0%; Concentrations of PM detected in organs [1]: 27.3 - 292.5 μM/25 mg and 27.26 - 292.49 μM/25 mg; % of inhibition (mean ± SD), Promastigotes [3, 6]: 99.9 ± 0.0%; % of inhibition (mean ± SD), Promastigotes ([3]; dilution 100, PDT −): 99.9 ± 0.0%; % of inhibition (mean ± SD), Promastigotes [3, 5]: 100%; % of inhibition (mean ± SD), Promastigotes ([3]; dilution 1,000, PDT −): 100%
2 | chloroaluminium phthalocyanine [ClAlPc (s)] | 97.8 ± 0.6 | 4.5 ± 1.7 | 97.6 ± 0.5 | 0 | 49.1 ± 4.8 | 0% | 13.8 ± 4.1 | 0 | 93.4 ± 2.8 | 2.8 ± 0.3 | 65.8 ± 4.7 | 0.5 ± 0.8 | 21.8 ± 7.0^a % | 0.4 ± 0.0 | 6.9 ± 2.1^a % | 0 | 100 | 0.3 ± 0.7 | 100 | 1.0 ± 1.0 | ClAlPc retained in the epidermis/dermis ([4]; after 24 h): 26.27 μM/cm^2; ClAlPc retained by the stratum corneum ([4]; after 24 h, tape stripping): 143.97 μM/cm^2; ClAlPc skin permeation (receptor compartment) ([4]; any time point up to 24 h): No skin ClAlPc permeation was observed; also recorded: did not permeate through the skin; % of inhibition (mean ± SD), Promastigotes ([3]; dilution 100, PDT −): 0%; % of inhibition (mean ± SD), Promastigotes [3, 5]: 0%; % of inhibition (mean ± SD), Promastigotes ([3]; dilution 1,000, PDT −): 0%
